According to ChEMBL document CHEMBL4177755, “Combating Drug-Resistant Fungi with Novel Imperfectly Amphipathic Palindromic Peptides” (J Med Chem, 2018):

Tests used:
Type in all cases: functional
[1] = tested on: Escherichia coli; assay: Antibacterial activity against Escherichia coli ATCC 25922 after 18 hrs in presence of NaCl by broth dilution method
[2] = tested on: Escherichia coli; assay: Antibacterial activity against Escherichia coli ATCC 25922 after 18 hrs in presence of FeCl3 by broth dilution method
[3] = tested on: Escherichia coli; assay: Antibacterial activity against Escherichia coli ATCC 25922 after 18 hrs in presence of NH4Cl by broth dilution method
[4] = tested on: Staphylococcus aureus; assay: Bactericidal activity against Staphylococcus aureus ATCC 29213
Procedure, shortened: (§1)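 Wells from the 24 h, 37 °C MHB microdilution plates (bacteria at a final (0.5−1) × 10^5 CFU/mL; peptide diluted in 0.2% BSA) were plated on agar and incubated overnight. MBC is the lowest concentration killing >99.9% of cells. Each test was reproduced at least 3 times.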

[5] = tested on: Staphylococcus epidermidis; assay: Bactericidal activity against Staphylococcus epidermidis ATCC 12228; procedure, shortened: as §1
[6] = tested on: Staphylococcus aureus; assay: Bactericidal activity against Staphylococcus aureus ATCC 25923; procedure, shortened: as §1
[7] = tested on: Escherichia coli; assay: Antibacterial activity against Escherichia coli ATCC 25922 after 24 hrs
Procedure, shortened: (§2)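 Broth microdilution. Mid-log bacteria in MHB at a final (0.5−1) × 10^5 CFU/mL were mixed with equal volumes of peptide serially diluted in 0.2% BSA. Plates were incubated 24 h at 37 °C and read at A492. MIC is the lowest concentration inhibiting 95% of growth. Each test was repeated at least 3 times.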

[8] = tested on: Escherichia coli; assay: Bactericidal activity against Escherichia coli 1005; procedure, shortened: as §1
[9] = tested on: Salmonella typhimurium; assay: Bactericidal activity against Salmonella typhimurium ATCC 14028; settings: Salmonella enterica subsp. enterica serovar Typhimurium; procedure, shortened: as §1
[10] = tested on: Staphylococcus aureus; assay: Antibacterial activity against methicillin-resistant Staphylococcus aureus ATCC 4330 after 24 hrs
Procedure, shortened: (§3)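 Modified NCCLS broth microdilution. Mid-log bacteria at (0.5−1) × 10^5 CFU/mL in MHB were mixed 1:1 with peptide serially diluted in 0.2% BSA and incubated 24 h at 37 °C. Absorbance was read at 492 nm; MIC is the lowest concentration inhibiting 95% of growth. At least 3 repeats.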

[11] = tested on: Staphylococcus epidermidis; assay: Antibacterial activity against Staphylococcus epidermidis ATCC 12228 after 24 hrs; procedure, shortened: as §2
[12] = tested on: Escherichia coli; assay: Antibacterial activity against Escherichia coli ATCC 25922 after 18 hrs in presence of 25% human heat-inactivated serum by broth dilution method
[13] = tested on: Salmonella typhimurium; assay: Antibacterial activity against Salmonella typhimurium ATCC 14028 after 24 hrs; settings: Salmonella enterica subsp. enterica serovar Typhimurium; procedure, shortened: as §2
[14] = tested on: Escherichia coli; assay: Antibacterial activity against Escherichia coli ATCC 25922 after 18 hrs in presence of KCl by broth dilution method
[15] = tested on: Escherichia coli; assay: Antibacterial activity against Escherichia coli ATCC 25922 after 18 hrs in presence of ZnCl2 by broth dilution method
[16] = tested on: Staphylococcus aureus; assay: Antibacterial activity against Staphylococcus aureus ATCC 29213 after 24 hrs; procedure, shortened: as §3
[17] = tested on: Escherichia coli; assay: Bactericidal activity against Escherichia coli ATCC 25922; procedure, shortened: as §1
[18] = tested on: Escherichia coli; assay: Antibacterial activity against Escherichia coli 1005 after 24 hrs; procedure, shortened: as §2
[19] = tested on: Salmonella enterica subsp. enterica serovar Pullorum; assay: Antibacterial activity against Salmonella pullorum ATCC 7913 after 24 hrs; procedure, shortened: as §2
[20] = tested on: Salmonella enterica subsp. enterica serovar Pullorum; assay: Bactericidal activity against Salmonella pullorum ATCC 7913; procedure, shortened: as §1
[21] = tested on: Escherichia coli; assay: Antibacterial activity against Escherichia coli ATCC 25922 after 18 hrs in presence of 50% human heat-inactivated serum by broth dilution method
[22] = tested on: Staphylococcus aureus; assay: Antibacterial activity against Staphylococcus aureus ATCC 25923 after 24 hrs; procedure, shortened: as §3
[23] = tested on: Escherichia coli; assay: Antibacterial activity against Escherichia coli ATCC 25922 after 18 hrs in presence of CaCl2 by broth dilution method
[24] = tested on: Escherichia coli; assay: Antibacterial activity against Escherichia coli ATCC 25922 after 18 hrs in presence of MgCl2 by broth dilution method
[25] = tested on: Escherichia coli; assay: Antibacterial activity against Escherichia coli ATCC 25922 after 18 hrs in presence of 12.5% human heat-inactivated serum by broth dilution method
[26] = tested on: Staphylococcus aureus; assay: Bactericidal activity against methicillin-resistant Staphylococcus aureus ATCC 4330
Procedure, shortened: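 Bacteria at (0.5−1) × 10^5 CFU/mL in MHB were exposed to serially diluted peptide (0.2% BSA) for 24 h at 37 °C, then 50 μL aliquots were plated on agar overnight. MBC is the lowest concentration killing >99.9% of cells. At least 3 repeats.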

GENTAMICIN
MIC [1]: 2 µM | MIC [2]: 1 µM | MIC [3]: 2 µM | MBC99.9 [4]: 1 µM | MBC99.9 [5]: 1 µM | MBC99.9 [6]: 1 µM | MIC95 [7]: 1 µM | MBC99.9 [8]: 1 µM | MBC99.9 [9]: 4 µM | MIC95 [10]: 8 µM | MIC95 [11]: 0.5 µM | MIC [12]: 1 µM | MIC95 [13]: 2 µM | MIC [14]: 1 µM | MIC [15]: 2 µM | MIC95 [16]: 1 µM | MBC99.9 [17]: 2 µM | MIC95 [18]: 0.5 µM | MIC95 [19]: 1 µM | MBC99.9 [20]: 2 µM | MIC [21]: 2 µM | MIC95 [22]: 1 µM | MIC [23]: 1 µM | MIC [24]: 1 µM | MIC [25]: 1 µM | MBC99.9 [26]: 8 µM
